Experimental data reported in publication PMC5299035 (Drug development research, 2016).

Tests used:
Format in all cases: cell-based
FPR1 = target: T1, FPR1 (Homo sapiens, UniProt P21462); assay: Ca2+ mobilization assay in FPR1-HL60 cells; settings: for Emax: read-out: Ca2+ flux FPR1-HL60 efficacy
T1 sequence (P21462 1-350): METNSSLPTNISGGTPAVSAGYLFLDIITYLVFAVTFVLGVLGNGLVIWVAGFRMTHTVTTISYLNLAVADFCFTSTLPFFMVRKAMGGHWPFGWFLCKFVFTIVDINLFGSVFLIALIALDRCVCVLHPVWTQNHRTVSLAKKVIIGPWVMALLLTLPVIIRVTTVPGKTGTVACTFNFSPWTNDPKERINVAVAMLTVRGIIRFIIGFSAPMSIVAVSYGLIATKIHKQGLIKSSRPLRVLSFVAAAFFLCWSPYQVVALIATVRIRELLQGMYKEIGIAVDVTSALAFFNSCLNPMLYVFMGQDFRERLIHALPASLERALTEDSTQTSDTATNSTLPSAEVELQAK
How it was run: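 FPR1-transfected HL60 cells were grown in RPMI 1640 with 10% heat-inactivated FCS, 10 mM HEPES and G418 (1 mg/mL). Cells were loaded with Fluo-4 AM (1.25 μg/mL final) for 30 min at 37 °C in the dark, then washed and seeded in HBSS+ at 2 × 10^5 cells/well. Fluorescence (485/538 nm) was read every 5 s for 240 s at room temperature after compound addition. Peak rise over baseline was set against 5 nM fMLF (100%). EC50 came from nonlinear regression of 5-6-point curves, mean of three independent experiments. No activity meant no response within 2 min (limits: efficacy >20%, EC50 <50 μM).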

FPR3 = target: T2, FPR3 (Homo sapiens, UniProt P25089); assay: Ca2+ mobilization assay in FPR3-HL60 cells; settings: for Emax: read-out: Ca2+ flux FPR3-HL60 efficacy
T2 sequence (P25089 1-353): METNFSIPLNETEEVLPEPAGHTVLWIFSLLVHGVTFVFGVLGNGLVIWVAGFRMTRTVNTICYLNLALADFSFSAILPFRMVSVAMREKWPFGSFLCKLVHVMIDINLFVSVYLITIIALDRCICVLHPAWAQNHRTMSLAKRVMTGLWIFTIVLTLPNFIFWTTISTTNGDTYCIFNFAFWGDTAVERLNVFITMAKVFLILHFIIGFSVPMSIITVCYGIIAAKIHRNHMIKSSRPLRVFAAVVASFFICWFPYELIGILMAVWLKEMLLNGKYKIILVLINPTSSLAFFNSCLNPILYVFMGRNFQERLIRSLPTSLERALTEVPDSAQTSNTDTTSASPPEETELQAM
How it was run: (§1)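 FPR2- or FPR3-transfected HL60 cells were grown in RPMI 1640 with 10% heat-inactivated FCS and G418 1 mg/mL. Cells were loaded with Fluo-4 AM (1.25 μg/mL final) for 30 min at 37 °C in the dark, washed, and seeded at 2 × 10^5 cells/well in HBSS+. Fluorescence (ex 485/em 538 nm) was read every 5 s for 240 s at room temperature. Peak rise over baseline was normalised to the reference agonist. EC50 came from 5-6-point nonlinear regression over three independent experiments.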

human neutrophils = assay: Ca2+ mobilization assay in human neutrophils; settings: Homo sapiens, Neutrophil, read-out: Ca2+ flux human neutrophils EC50
How it was run: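 Neutrophils from healthy donors were purified by dextran sedimentation, Histopaque 1077 gradient and hypotonic red-cell lysis (>95% pure, >98% viable). After Fluo-4 AM loading (1.25 μg/mL final, 30 min, 37 °C, dark), cells were seeded at 2 × 10^5/well in HBSS with Ca2+/Mg2+. Fluorescence (485/538 nm) was tracked every 5 s for 240 s at room temperature. Maximum change over baseline was normalised, and EC50 came from a 5-6-point nonlinear fit.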

FPR2 = target: T3, FPR2 (Homo sapiens, UniProt P25090); assay: Ca2+ mobilization assay in FPR2-HL60 cells; settings: for Emax: read-out: Ca2+ flux FPR2-HL60 efficacy
T3 sequence (P25090 1-351): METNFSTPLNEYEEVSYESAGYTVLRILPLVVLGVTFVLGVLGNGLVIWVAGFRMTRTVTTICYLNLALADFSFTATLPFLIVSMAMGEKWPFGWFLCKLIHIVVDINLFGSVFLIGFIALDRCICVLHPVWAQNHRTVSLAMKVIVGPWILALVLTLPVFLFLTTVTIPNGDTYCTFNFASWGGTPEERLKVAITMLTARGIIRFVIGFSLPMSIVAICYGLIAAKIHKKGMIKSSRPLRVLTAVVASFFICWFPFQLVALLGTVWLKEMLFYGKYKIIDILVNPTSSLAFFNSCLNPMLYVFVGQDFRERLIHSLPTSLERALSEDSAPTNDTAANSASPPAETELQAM
How it was run: as §1

mouse Fpr2 = target: T4, mouse Fpr2 (Mus musculus, UniProt O88536); assay: Ca2+ mobilization assay in mFpr2-RBL cells
T4 sequence (O88536 1-351): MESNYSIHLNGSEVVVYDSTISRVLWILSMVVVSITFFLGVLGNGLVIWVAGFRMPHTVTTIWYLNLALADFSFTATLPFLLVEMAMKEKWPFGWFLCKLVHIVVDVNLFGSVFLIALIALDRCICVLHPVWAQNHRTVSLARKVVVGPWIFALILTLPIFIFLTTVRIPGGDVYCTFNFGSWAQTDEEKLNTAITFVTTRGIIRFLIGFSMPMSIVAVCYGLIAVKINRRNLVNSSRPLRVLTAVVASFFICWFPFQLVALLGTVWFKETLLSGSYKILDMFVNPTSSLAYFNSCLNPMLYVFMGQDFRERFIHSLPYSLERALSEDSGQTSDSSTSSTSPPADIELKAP
How it was run: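 RBL-2H3 cells stably expressing mouse Fpr2 were grown in DMEM with 20% FBS, 10 mM HEPES and G418 (250 μg/ml). Fluo-4 AM (1.25 μg/mL final) was loaded for 30 min at 37 °C in the dark. Cells were seeded in HBSS+ at 2 × 10^5 cells/well, and fluorescence (485/538 nm) was read every 5 s for 240 s at room temperature. Peak rise was normalized to 10 nM WKYMVm (100%). EC50 came from nonlinear regression of 5-6-point curves over three independent experiments.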

mouse neutrophils = assay: Ca2+ mobilization assay in mouse neutrophils; settings: % of the response induced by 10 nM WKYMVm
How it was run: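 Bone marrow was flushed from BALB/c mouse tibias and femurs and separated on a Percoll gradient (45/50/55/62/81%, 1600g, 30 min, 10 °C). Red cells were removed over Histopaque 1119. Neutrophils were loaded with Fluo-4 AM (1.25 μg/mL final) for 30 min at 37 °C, seeded in HBSS+ at 2 × 10^5 cells/well, and read at 485/538 nm every 5 s for 240 s at room temperature. Responses were normalized to 10 nM WKYMVm. EC50 came from nonlinear regression of 5-6-point curves, three experiments.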

Structure (SMILES)	Emax (FPR1)	EC50 (FPR3)	Emax (FPR3)	EC50 (human neutrophils)	Emax (FPR2)	EC50 (mouse Fpr2)	Ca2+ flux mFpr2-RBL efficacy (mouse Fpr2; % of the response induced by 10 nM WKYMVm)	Ca2+ flux mouse neutrophils efficacy (mouse neutrophils)	EC50 (FPR1)	EC50 (FPR2)
CCc1c(C)nn(CC(=O)Nc2ccc(Br)cc2)c(=O)c1Cc1cccc(OC)c1 [4c, N-(4-Bromophenyl)-2-[4-ethyl-5-(3-methoxybenzyl)-3-methyl-6-oxopyridazin-1(6H)-yl]acetamide]	120%	4.1 ± 1.7 µM	100%	1.2 ± 0.3 µM	100%					
CCCc1c(C)nn(CC(=O)Nc2ccc(Br)cc2)c(=O)c1Cc1cccc(OC)c1 [4d, N-(4-Bromophenyl)-2-[5-(3-methoxybenzyl)-3-methyl-6-oxo-4-propylpyridazin-1(6H)-yl]acetamide]	115%	3.4 ± 0.76 µM	65%	3.2 ± 1.2 µM	90%					
CCCCc1c(C)nn(CC(=O)Nc2ccc(Br)cc2)c(=O)c1Cc1cccc(OC)c1 [4e, N-(4-Bromophenyl)-2-[4-butyl-5-(3-methoxybenzyl)-3-methyl-6-oxopyridazin-1(6H)-yl]acetamide]				2.7 ± 0.7 µM	90%					
COc1cccc(Cc2c(-c3ccccc3)c(C)nn(CC(=O)Nc3ccc(Br)cc3)c2=O)c1 [4f, N-(4-Bromophenyl)-2-[5-(3-methoxybenzyl)-3-methyl-6-oxo-4-phenylpyridazin-1(6H)-yl]acetamide]	160%			5.4 ± 0.26 µM		28.8 ± 5.2 µM	180%	95%		
Cc1cc(=O)n(CC(=O)Nc2ccc(Br)cc2)nc1C [7a, N-(4-Bromophenyl)-2-[3,4-dimethyl-6-oxopyridazin-1(6H)-yl]acetamide]	110%			2 ± 0.29 µM	90%			70%	5.7 ± 2.1 µM	0.51 ± 0.19 µM
Cc1nn(CC(=O)Nc2ccc(Br)cc2)c(=O)cc1-c1ccccc1 [7b, N-(4-Bromophenyl)-2-[3-methyl-6-oxo-4-phenylpyridazin-1(6H)-yl]acetamide]		0.97 ± 0.23 µM	95%	0.2 ± 0.056 µM	115%			75%		0.15 ± 0.052 µM
CC(=O)c1sc(=O)n(CC(=O)Nc2ccc(Br)cc2)c1C [9a, 2-(5-Acetyl-4-methyl-2-oxo-thiazol-3-yl)-N-(4-bromophenyl)acetamide]	75%			12.2 ± 2.5 µM	60%				8.9 ± 1.9 µM	5.8 ± 1.4 µM
Cc1csc(=O)n1CC(=O)Nc1ccc(Br)cc1 [9b, N-(4-Bromophenyl)-2-(4-methyl-2-oxo-thiazol-3-yl)acetamide]	70%	27.8 ± 3.2 µM	85%	10.7 ± 2.3 µM	80%				12.4 ± 2.6 µM	4.1 ± 1.1 µM
O=C(Cn1c(-c2ccccc2)csc1=O)Nc1ccc(Br)cc1 [9c, N-(4-Bromophenyl)-2-(2-oxo-4-phenyl-thiazol-3-yl)acetamide]	100%	19.7 ± 2.4 µM	135%	6 ± 1.5 µM	95%				1.8 ± 0.6 µM	2.1 ± 0.6 µM
COc1cccc(-c2csc(=O)n2CC(=O)Nc2ccc(Br)cc2)c1 [9d, N-(4-Bromophenyl)-2-[4-(3-methoxyphenyl)-2-oxothiazol-3-yl]-acetamide]	90%	5.1 ± 1.7 µM	100%	1.3 ± 0.3 µM	120%					
COc1ccc(-c2csc(=O)n2CC(=O)Nc2ccc(Br)cc2)cc1 [9e, N-(4-Bromophenyl)-2-[4-(4-methoxyphenyl)-2-oxothiazol-3-yl]acetamide]	110%	36.1 ± 3.3 µM	85%	7.4 ± 2.3 µM	100%				2.6 ± 0.6 µM	1.8 ± 0.16 µM
O=C(Cn1c(-c2cccc(Cl)c2)csc1=O)Nc1ccc(Br)cc1 [9f, N-(4-Bromophenyl)-2-[4-(3-chlorophenyl)-2-oxothiazol-3-yl]acetamide]	75%	32.2 ± 3.6 µM	75%	11.1 ± 2.8 µM	110%				6 ± 1.7 µM	3 ± 0.7 µM
O=C(Cn1c(-c2ccc(Cl)cc2)csc1=O)Nc1ccc(Br)cc1 [9g, N-(4-Bromophenyl)-2-[4-(4-chlorophenyl)-2-oxothiazol-3-yl]acetamide]	75%			12.2 ± 3.1 µM	75%					
O=C(Cn1c(-c2ccc([N+](=O)[O-])cc2)csc1=O)Nc1ccc(Br)cc1 [9h, N-(4-Bromophenyl)-2-[4-(4-nitrophenyl)-2-oxothiazol-3-yl]acetamide]	60%			1.5 ± 0.4 µM						
Nc1ccc(-c2csc(=O)n2CC(=O)Nc2ccc(Br)cc2)cc1 [compound 10, 2-[4-(4-Aminophenyl)-2-oxothiazol-3-yl]-N-(4-bromophenyl)acetamide]	80%			36.1 ± 3.9 µM	65%				34.9 ± 4.2 µM	14.7 ± 3.7 µM
